Assay results from different studies.
Lines come from different studies, so protocols differ.
Target: Homeodomain-interacting protein kinase 1 (HIPK1, Homo sapiens, UniProt Q86Z02)

| Compound | test | conditions | measurement | result |
| --- | --- | --- | --- | --- |
| Cc1ccc(NC(=O)c2ccnc(C(F)(F)F)c2)cc1-c1cc(OCCO)nc(N2CCOCC2)c1 | binding, competition with immobilised ligand | 1 µM | remaining binding | 93% |
| C=CC(=O)N1CCC([C@@H]2CCNc3c(C(N)=O)c(-c4ccc(Oc5ccccc5)cc4)nn32)CC1 | enzyme activity, inhibitor | 1 µM | inhibition | 26% |
| C#Cc1cc(-c2cc(Nc3nc(N[C@@H](C)c4ccc(F)cn4)ncc3Cl)n[nH]2)ccc1C=O | enzyme activity, inhibitor | 0.2 µM | inhibition | 22.6% |
| C=CC(=O)N1CCC[C@@H](n2nc(-c3ccc(Oc4ccccc4)cc3)c3c(N)ncnc32)C1 | enzyme activity, inhibitor | 1 µM | inhibition | 22% |
| C1=C/COCc2cc(ccc2OCCN2CCCC2)Nc2nccc(n2)-c2cccc(c2)COC/1 | binding | 0.1 µM | remaining binding | 6.7% |
| CCCCC(=O)Nc1ccc(-c2ccc3ncn(CCC)c(=O)c3c2)cn1 | binding, competition with immobilised ligand | 0.5 µM | remaining binding | 88% |
| COc1ccc2oc(-c3ccc4nc(N)oc4c3)c/c(=N\c3ccccc3NC(=O)CCN)c2c1 | binding | 1 µM | remaining binding | 103% |
| C[C@H]1CC[C@H](n2c3cnccc3c3cnc(Nc4ccc5c(n4)CCN(C(=O)CO)C5)nc32)CC1 | binding, competition with immobilised ligand | 1 µM | remaining binding | 45% |
